Laboratory results published in the M2OR odorant receptor database.

Biological target: T1, UniProt L7N210
T1 sequence (whole entry): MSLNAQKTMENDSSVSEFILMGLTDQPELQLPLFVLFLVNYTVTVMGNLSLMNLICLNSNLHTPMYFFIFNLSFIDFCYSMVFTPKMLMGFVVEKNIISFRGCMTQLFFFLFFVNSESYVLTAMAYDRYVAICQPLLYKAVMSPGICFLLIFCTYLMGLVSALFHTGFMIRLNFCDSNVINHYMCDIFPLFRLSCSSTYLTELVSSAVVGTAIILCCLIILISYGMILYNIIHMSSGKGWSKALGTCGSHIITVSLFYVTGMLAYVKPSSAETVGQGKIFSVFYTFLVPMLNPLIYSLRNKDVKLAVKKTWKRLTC
Details: stereoisomer not certain
Method in brief: (§1)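 Assay methods differ from source to source, frequently being transient luciferase assays in mammalian cell lines. For each receptor–molecule pair, the label responsive (active) applies when the original authors judged the measured signal statistically different from baseline, and non-responsive (inactive) applies otherwise.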

Row | Structure (SMILES) | odorant receptor agonist call
1 | CC(C)=CCCC(C)=CCOC(=O)C(C)C | inactive
2 | OCCc1ccccc1 | inactive
3 | CC(C)CCN | inactive
4 | CC1CCC(C(C)C)C(=O)C1 (stereo not drawn) | inactive
5 | C=CC(=O)CCCCC | inactive
6 | C=CC(=C)CCC=C(C)C | inactive
7 | CCCC=O | inactive
8 | C=C1C2CCC(C2)C1(C)C (stereo not drawn) | inactive
9 | C=CC(C)=CCC=C(C)CCC=C(C)C | inactive
10 | COc1nccnc1C | inactive
11 | CCCCCC(=Cc1ccccc1)C(OC)OC | inactive
12 | CCSCC | inactive
13 | C=C(C)C1CC=C(C)CC1 (stereo not drawn) | inactive
14 | Cc1ccc(OC(=O)C(C)C)cc1 | inactive
15 | CC=CC(=O)C1=C(C)CCCC1(C)C | inactive
16 | CSSCc1ccco1 | inactive
17 | O=C(O)C1CCC1 | inactive

Row | Structure (SMILES) | odorant receptor agonist call
18 | CC(CC=O)CCCC(C)(C)O (stereo not drawn) | inactive
19 | CCCCCCC(=O)OCCCC | inactive
20 | CCC=CCCC=CC=O | inactive
21 | OCC=Cc1ccccc1 | active
22 | CCCCCOC(=O)CC | inactive
23 | Cc1c(C)c(C)c(C=O)c(C)c1C | active
24 | CC(=O)C1(C)CC2=C(CCCC2(C)C)CC1C (stereo not drawn) | inactive
25 | CCCCCCCCCCCO | inactive
26 | Cc1ccccc1OC(=O)C(C)C | inactive
27 | CCCCCC(C=O)=Cc1ccccc1 | inactive
28 | CC(C)=C1CCC(C)CC1=O (stereo not drawn) | inactive
29 | CCc1occc(=O)c1O | active
30 | CCCCCOC(=O)CCC | inactive
31 | CCCCCCC=CC=O | inactive
32 | CC(=O)OCc1ccc2c(c1)OCO2 | active
33 | CCCC(C)C(=O)OCC (stereo not drawn) | inactive
34 | CC(C)CS | inactive

Biological target: T2, UniProt Q3KPB0
T2 sequence (whole entry): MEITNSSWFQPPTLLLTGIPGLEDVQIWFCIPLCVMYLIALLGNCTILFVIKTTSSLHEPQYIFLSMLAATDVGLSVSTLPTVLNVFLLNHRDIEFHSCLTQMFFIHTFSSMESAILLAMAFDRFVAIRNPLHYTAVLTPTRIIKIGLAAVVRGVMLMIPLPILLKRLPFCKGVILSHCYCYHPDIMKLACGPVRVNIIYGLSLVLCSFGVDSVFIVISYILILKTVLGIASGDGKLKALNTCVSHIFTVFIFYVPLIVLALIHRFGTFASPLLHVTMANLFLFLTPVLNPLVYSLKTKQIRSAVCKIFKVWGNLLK
Details: stereoisomer not certain
Method in brief: as §1

Row | Structure (SMILES) | odorant receptor agonist call
35 | CC(C)=CCCC(C)=CCOC(=O)C(C)C | inactive
36 | OCCc1ccccc1 | inactive
37 | CC(C)CCN | inactive
38 | CC1CCC(C(C)C)C(=O)C1 (stereo not drawn) | inactive
39 | C=CC(=O)CCCCC | inactive
40 | C=CC(=C)CCC=C(C)C | inactive
41 | CCCC=O | inactive
42 | C=C1C2CCC(C2)C1(C)C (stereo not drawn) | inactive
43 | C=CC(C)=CCC=C(C)CCC=C(C)C | inactive
44 | COc1nccnc1C | inactive
45 | CCCCCC(=Cc1ccccc1)C(OC)OC | inactive
46 | CCSCC | inactive
47 | C=C(C)C1CC=C(C)CC1 (stereo not drawn) | inactive
48 | Cc1ccc(OC(=O)C(C)C)cc1 | inactive
49 | CC=CC(=O)C1=C(C)CCCC1(C)C | inactive
50 | CSSCc1ccco1 | inactive
51 | O=C(O)C1CCC1 | inactive

Row | Structure (SMILES) | odorant receptor agonist call
52 | CC(CC=O)CCCC(C)(C)O (stereo not drawn) | inactive
53 | CCCCCCC(=O)OCCCC | inactive
54 | CCC=CCCC=CC=O | inactive
55 | OCC=Cc1ccccc1 | inactive
56 | CCCCCOC(=O)CC | inactive
57 | Cc1c(C)c(C)c(C=O)c(C)c1C | inactive
58 | CC(=O)C1(C)CC2=C(CCCC2(C)C)CC1C (stereo not drawn) | inactive
59 | CCCCCCCCCCCO | inactive
60 | Cc1ccccc1OC(=O)C(C)C | inactive
61 | CCCCCC(C=O)=Cc1ccccc1 | inactive
62 | CC(C)=C1CCC(C)CC1=O (stereo not drawn) | inactive
63 | CCc1occc(=O)c1O | inactive
64 | CCCCCOC(=O)CCC | inactive
65 | CCCCCCC=CC=O | inactive
66 | CC(=O)OCc1ccc2c(c1)OCO2 | inactive
67 | CCCC(C)C(=O)OCC (stereo not drawn) | inactive
68 | CC(C)CS | inactive
